From publication PMC2911241 (Letters in drug design & discovery, 2010)
Like-named read-outs stand apart in the source and are kept apart here.

What was measured:
[1] = test system: K562 cells; assay: Cell cycle analysis by flow cytometry; assay type: cell-based, human; conditions: for Cell cycle percentage G0/G1 / Cell cycle percentage G2/M / Cell cycle percentage S: K562 cells treated at the IC50, calculated using living cells, mean ± SE; for Effect on cell cycle distribution (in words): K562 cells, each compound at the IC50 value
Method in brief: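 K562 cells grown in RPMI 1640 with 10% FCS, 2 mM L-glutamine, penicillin (100 U/ml) and streptomycin (100 μg/ml) at 37 °C under 5% CO2, then exposed to test compound. Cells washed once in ice-cold PBS and resuspended at 1×10^6/mL in hypotonic propidium iodide (50 μg/mL, 0.1% sodium citrate, 0.03% NP-40) for 30 min. Single-parameter flow cytometry DNA histograms; phase percentages from living cells; hypodiploid peak scored as apoptotic.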

[2] = test system: tubulin; assay: Inhibition of [3H]colchicine binding to tubulin; conditions: tubulin, colchicine and tested compound at 1, 5 and 1 μM
Method in brief: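 Purified tubulin incubated with [3H]colchicine and test compound for 10 min at 37 °C. Read-out is percent inhibition of radiolabelled colchicine binding. Combretastatin A-4 served as reference at 1 μM.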

[3] = test system: human chronic myelogenous K562 leukemia cells; assay: Cell proliferation analysis, K562 cells; assay type: cell-based; conditions: Homo sapiens
Method in brief: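 K562 cells grown in RPMI 1640 with 10% FCS, 2 mM L-glutamine, […] and penicillin/streptomycin at 37°C, 5% CO2. DMSO stocks (1 mg/mL) diluted in medium. Cells (1×10^4/well) exposed to increasing concentrations for 24 h at 37°C, then counted electronically. IC50 is 50% growth inhibition vs untreated controls. Duplicate cultures per concentration, repeated experiments, mean ± SE.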

[4] = K562, 24 h, read-out: IC50 K562
[5] = K562, read-out: IC50 (nM) in Table 3

Structure (SMILES)	Cell cycle percentage G0/G1 [1] [%]	Cell cycle percentage G2/M [1] [%]	Cell cycle percentage S [1] [%]	Colchicine binding % ±SD (inhibition of [3H]colchicine binding) [2] [%]	IC50 [3, 4] [nM]	IC50 [3, 5] [nM]	Effect on cell cycle distribution (in words) [1]
COc1ccc2c(NC(C)=O)c(C(=O)c3cc(OC)c(OC)c(OC)c3)oc2c1 [Compound 3i, N-[6-Methoxy-2-(3,4,5-trimethoxybenzoyl)-1-benzofuran-3-yl]acetamide]	27±5	37±6	36±8	51±7	27 ± 10	85	–
COc1ccc2c(NC(=O)CCl)c(C(=O)c3cc(OC)c(OC)c(OC)c3)oc2c1 [Compound 3j, 2-Chloro-N-[6-methoxy-2-(3,4,5-trimethoxybenzoyl)-1-benzofuran-3-yl]acetamide]	23±4	33±5	44±7	47±5	30 ± 20	400	caused cells to accumulate in late S phase
COc1ccc2c(NC(=O)CBr)c(C(=O)c3cc(OC)c(OC)c(OC)c3)oc2c1 [Compound 3k, 2-Bromo-N-[6-methoxy-2-(3,4,5-trimethoxybenzoyl)-1-benzofuran-3-yl]acetamide]	6±1	67±8	27±4	49±2	180 ± 30	212	–
COc1ccc2c(NC(=O)CI)c(C(=O)c3cc(OC)c(OC)c(OC)c3)oc2c1 [Compound 3l, 2-Iodo-N-[6-methoxy-2-(3,4,5-trimethoxybenzoyl)-1-benzofuran-3-yl]acetamide]	23±3	21±3	56±4	54±1	64 ± 20	115	caused an increase in the percentage of cells in S phase
